{"data": "Results pooled from the literature", "PCNA": "Proliferating cell nuclear antigen (PCNA, Homo sapiens, UniProt P12004)", "F10 trypsin-like site": "Coagulation factor X, trypsin-like site (F10, Homo sapiens, UniProt P00742)", "note": "Compare with care: the assays were run in different laboratories."}
{"Compound": "O=C(N[C@H]1COC(=O)[C@@H](NC(=O)c2cccc(O)c2[O-])COC(=O)[C@@H](NC(=O)c2cccc(O)c2[O-])COC1=O)c1cccc(O)c1[O-].[Fe+3]", "target": "Neutrophil gelatinase-associated lipocalin (LCN2, Homo sapiens, UniProt P80188, C107S)", "assay": "binding, fluorescence", "setting": "pH 5.5", "endpoint": "Kd", "value": "0.00015 µM"}
{"Compound": "CC[C@H](C)[C@H](NC(=O)[C@H](CCCCN)NC(=O)[C@H](CO)NC(=O)[C@H](CC(=O)O)NC(=O)[C@H](CCCCN)NC(=O)[C@H](CCCCN)NC(=O)CNC(=O)[C@H](Cc1c[nH]cn1)NC(=O)[C@@H](N)CCC(N)=O)C(=O)N[C@H](C(=O)N[C@@H](CC(=O)O)C(=O)N[C@@H](Cc1c[nH]cn1)C(=O)N[C@@H](C)C(=O)N[C@@H](CCSC)C(=O)N[C@@H](CCCNC(=N)N)C(=O)N[C@@H](CC(C)C)C(=O)N1CCC[C@H]1C(=O)N[C@@H](CCCCN)C(=O)N[C@@H](C)C(=O)O)[C@@H](C)O", "target": "PCNA", "assay": "binding, ITC", "setting": "pH 7.4", "endpoint": "Kd", "value": "41.3 µM"}
{"Compound": "c1ccc2c(c1)-c1cccc3cccc-2c13", "target": "Cytochrome P450 1B1 (CYP1B1, Homo sapiens, UniProt Q16678)", "assay": "binding, absorbance", "setting": "pH 7.4", "endpoint": "Kd", "value": "1.6 µM"}
{"Compound": "CC[C@H](C)[C@H](NC(=O)[C@H](CCCNC(=N)N)NC(=O)[C@H](CO)NC(=O)[C@H](CC(=O)O)NC(=O)[C@H](CCCCN)NC(=O)[C@H](CCCCN)NC(=O)CNC(=O)[C@H](Cc1c[nH]cn1)NC(=O)[C@@H](N)CCC(N)=O)C(=O)N[C@H](C(=O)N[C@@H](CC(=O)O)C(=O)N[C@@H](Cc1c[nH]cn1)C(=O)N[C@@H](Cc1ccccc1)C(=O)N[C@@H](CCSC)C(=O)N[C@@H](CCCNC(=N)N)C(=O)N[C@@H](CC(C)C)C(=O)N1CCC[C@H]1C(=O)N[C@@H](CCCCN)C(=O)N[C@@H](C)C(=O)O)[C@@H](C)O", "target": "PCNA", "assay": "binding, ITC", "setting": "pH 7.4", "endpoint": "Kd", "value": "6.67 µM"}
{"Compound": "O=C(CCCCCCNC(=O)c1cnc(N(c2ccccc2)c2ccccc2)nc1)NO", "target": "Polyamine deacetylase HDAC10 (HDAC10, Homo sapiens, UniProt Q969S8)", "assay": "enzyme activity, inhibitor, fluorescence", "endpoint": "IC50", "value": "0.466 µM"}
{"Compound": "CC#CCOc1ccc(S(=O)(=O)CC2CS2)cc1 (racemic)", "target": "72 kDa type IV collagenase (MMP2, Homo sapiens, UniProt P08253)", "assay": "enzyme activity, inhibitor, fluorescence", "endpoint": "IC50", "value": "26 µM"}
{"Compound": "NCC(O)c1ccc(O)c(O)c1F (stereo not drawn)", "target": "Beta-2 adrenergic receptor (ADRB2, Homo sapiens, UniProt P07550, N293F)", "assay": "ligand displacement, radioligand", "setting": "cell membranes", "endpoint": "Ki", "value": "216 µM"}
{"Compound": "CC(=O)N[C@@H](C)C(=O)N1CCC[C@H]1C(=O)N[C@@H](CC(C)C)C(=O)N[C@H](C(=O)N[C@@H](CCCNC(=N)N)C(=O)NCC(=O)N[C@@H](CO)C(=O)N[C@@H](CS)C(=O)N[C@@H](CCCNC(=N)N)C(=O)N[C@@H](CCCCN)C(=O)N[C@@H](CCCNC(=N)N)C(=O)N[C@@H](CC(N)=O)C(=O)N[C@@H](CCCNC(=N)N)C(=O)N[C@@H](CO)C(=O)N1CCC[C@H]1C(=O)N[C@@H](CCC(=O)O)C(=O)N[C@@H](CCCNC(=N)N)C(N)=O)[C@@H](C)O", "target": "WD repeat-containing protein 5 (WDR5, Homo sapiens, UniProt P61964)", "assay": "binding, ITC", "setting": "pH 7", "endpoint": "Kd", "value": "14.6 µM"}
{"Compound": "CCOC(=O)C(CC)(CCCSCCOCCOCCOCCOCCNC(=O)OC(C)(C)C)NC(=O)c1ccc(C2CC2)c(Cc2ccc(F)cc2)n1 (stereo not drawn)", "target": "Cannabinoid receptor 2 (CNR2, Homo sapiens, UniProt P34972)", "assay": "cAMP, agonist", "endpoint": "EC50", "value": "0.013 µM"}
{"Compound": "CC[C@H](C)[C@H](NC(=O)[C@H](CC(C)C)NC(=O)[C@H](CO)NC(=O)[C@H](CC(=O)O)NC(=O)[C@H](CCCCN)NC(=O)[C@H](CCCCN)NC(=O)CNC(=O)[C@H](Cc1c[nH]cn1)NC(=O)[C@@H](N)CCC(N)=O)C(=O)N[C@H](C(=O)N[C@@H](CC(=O)O)C(=O)N[C@@H](Cc1c[nH]cn1)C(=O)N[C@@H](Cc1ccccc1)C(=O)N[C@@H](CCSC)C(=O)N[C@@H](CCCNC(=N)N)C(=O)N[C@@H](CC(C)C)C(=O)N1CCC[C@H]1C(=O)N[C@@H](CCCCN)C(=O)N[C@@H](C)C(=O)O)[C@@H](C)O", "target": "PCNA", "assay": "binding, ITC", "setting": "pH 7.4", "endpoint": "Kd", "value": "4.55 µM"}
{"Compound": "NCC(O)c1cc(O)c(O)cc1F (stereo not drawn)", "target": "Beta-2 adrenergic receptor (ADRB2, Homo sapiens, UniProt P07550, D192G/F193V)", "assay": "ligand displacement, radioligand", "setting": "cell membranes", "endpoint": "Ki", "value": "> 2000 µM"}
{"Compound": "CCCCOc1ccc(C(=O)CCN2CCCCC2)cc1", "target": "Histamine H3 receptor (HRH3, Homo sapiens, UniProt Q9Y5N1)", "assay": "ligand displacement, radioligand", "endpoint": "IC50", "value": "3.89 µM"}
{"Compound": "CC(C)(C)[C@H](NC(=O)[C@H](CCONC(=N)N)NC(=O)Cc1ccc(CN)cc1)C(=O)N[C@@H](CCONC(=N)N)C(=O)NCc1ccc(C(=N)N)cc1", "target": "F10 trypsin-like site", "assay": "enzyme activity, inhibitor", "setting": "pH 8", "endpoint": "Ki", "value": "47 µM"}
{"Compound": "CN1[C@@H]2C[C@@H](OC(=O)[C@H](CO)c3ccccc3)C[C@H]1[C@@H]1O[C@@H]12", "target": "Ileal sodium/bile acid cotransporter (SLC10A2, Homo sapiens, UniProt Q12908)", "assay": "transporter uptake, inhibitor", "endpoint": "Ki", "value": "6450 µM"}
{"Compound": "CC(C)(C)[C@H](NC(=O)[C@H](CCCNC(=N)N)NC(=O)Cc1ccc(CNC(=N)N)cc1)C(=O)N[C@@H](CCONC(=N)N)C(=O)NCc1ccc(C(=N)N)cc1", "target": "F10 trypsin-like site", "assay": "enzyme activity, inhibitor", "setting": "pH 8", "endpoint": "Ki", "value": "15 µM"}
{"Compound": "NCC(O)c1ccc(O)cc1 (stereo not drawn)", "target": "Beta-2 adrenergic receptor (ADRB2, Homo sapiens, UniProt P07550)", "assay": "ligand displacement, radioligand", "setting": "cell membranes", "endpoint": "IC50", "value": "73.7 µM"}
{"Compound": "COc1ccc(-c2cc(C(=O)N[C@H](C(=O)O)C3CCCCC3)nn2-c2ccnc3cc(Cl)ccc23)c(OC)c1", "target": "Neurotensin receptor type 1 (Ntsr1, Rattus norvegicus, UniProt P20789)", "assay": "calcium signal, antagonist, fluorescence", "endpoint": "Kb", "value": "> 10 µM"}
{"Compound": "CC[C@H](C)[C@H](NC(=O)[C@H](CCCCN)NC(=O)[C@H](CO)NC(=O)[C@H](CC(=O)O)NC(=O)[C@H](CCCCN)NC(=O)[C@H](CCCCN)NC(=O)CNC(=O)[C@H](Cc1c[nH]cn1)NC(=O)[C@@H](N)CCC(N)=O)C(=O)N[C@H](C(=O)N[C@@H](CC(=O)O)C(=O)N[C@@H](Cc1c[nH]cn1)C(=O)N[C@@H](Cc1ccccc1)C(=O)N[C@@H](C)C(=O)N[C@@H](CCCNC(=N)N)C(=O)N[C@@H](CC(C)C)C(=O)N1CCC[C@H]1C(=O)N[C@@H](CCCCN)C(=O)N[C@@H](C)C(=O)O)[C@@H](C)O", "target": "PCNA", "assay": "binding, ITC", "setting": "pH 7.4", "endpoint": "Kd", "value": "1.65 µM"}
